According to ChEMBL document CHEMBL1649109, “Antiparasitic activities and toxicities of individual enantiomers of the 8-aminoquinoline 8-[(4-amino-1-methylbutyl)amino]-6-methoxy-4-methyl-5-[3,4-dichlorophenoxy]quinoline succinate” (Antimicrob Agents Chemother, 2008):
Active and inactive are the calls of the source. No cut-off for these calls is given here.

How the values were obtained:
Pneumocystis carinii [1] = test: Antimicrobial activity against Pneumocystis carinii infected BALB/c mouse at 5 mg/kg/day, po after 21 days administered 4 weeks postinfection by methenamine silver nitrate staining method; type: functional, organism-based
Summary of the method: (§1)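 Female BALB/c mice, 6-8 weeks, immunosuppressed with dexamethasone […] in drinking water, then inoculated transtracheally with 10^6 P. carinii. From 4 weeks post-inoculation, drug given in drinking water for 3 weeks, 10 mice/group, intake monitored. Lung impression smears stained with Giemsa or methenamine silver, read blinded. Graded 0-5 on a log scale; group mean ± SE.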

Plasmodium berghei [2] = test: Antimalarial activity against Plasmodium berghei KBG-173 infected in Swiss(CD-1) mouse assessed as survival at 4 mg/kg/day, po treated for 3 days measured on day 34; type: functional, organism-based
Summary of the method: (§2)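 CD-1 mice, 5 weeks old, male or female, groups of five, infected with 5 × 10^4 P. berghei KBG-173 parasitized erythrocytes. Drug in 0.5% hydroxyethylcellulose/0.1% Tween 80, given orally once daily on days 3, 4 and 5 post-infection. Parasitemia from blood films on day +6. Read-out also includes increase in mean survival time over controls and survivors at day +34.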

Plasmodium berghei [3] = test: Antimalarial activity Plasmodium berghei KBG-173 infected in Swiss(CD-1) mouse assessed as mean survival time at 2 mg/kg, po pretreated 2 days before infection; type: functional
Summary of the method: (§3)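 CD-1 mice, 5 weeks old, male or female, groups of five, infected with 5 × 10^4 P. berghei KBG-173 parasitized erythrocytes. One 2 mg/kg oral dose given on a single day, from day −3 to +2 relative to inoculation. Controls untreated. Read-out is increase in mean survival time over controls and number alive at day +30.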

Leishmania donovani [4] = test: Antileishmanial activity against Leishmania donovani HU3 infected in mouse assessed as inhibition of parasites in liver at 100 mg/kg/day, po treated for 5 days administered 7 days postinfection measured after 14 days; type: functional
Summary of the method: (§4)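 L. donovani HU3 amastigotes, 1 × 10^7 given IV to mice. From day 7 post-infection, dosed orally once daily for 5 days in 0.25% methylcellulose-10% ethanol; reference stibogluconate given SC. Mice killed at day 14 post-infection. Parasite burden counted on liver impression smears against untreated controls. ED50 from linear regression, with 95% confidence limits.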

Plasmodium berghei [5] = test: Antimalarial activity against Plasmodium berghei KBG-173 infected in Swiss(CD-1) mouse assessed as parasitemia at 0.25 mg/kg/day, po treated for 3 days measured on day 6
Pneumocystis carinii [6] = test: Antimicrobial activity against Pneumocystis carinii infected BALB/c mouse at 0.1 mg/kg/day, po after 21 days administered 4 weeks postinfection by Giemsa staining method; type: functional, organism-based
Pneumocystis carinii [7] = test: Antimicrobial activity against Pneumocystis carinii infected BALB/c mouse at 0.25 mg/kg/day, po after 21 days administered 4 weeks postinfection by Giemsa staining method; type: functional, organism-based; summary of the method: as §1
Leishmania donovani [8] = test: Antileishmanial activity against Leishmania donovani HU3 infected in mouse assessed as inhibition of parasites in liver at 10 mg/kg/day, po treated for 5 days administered 7 days postinfection measured after 14 days post-infection; type: functional; summary of the method: as §4
Plasmodium berghei [9] = test: Antimalarial activity against Plasmodium berghei KBG-173 infected in Swiss(CD-1) mouse assessed as mean survival time at 1 mg/kg/day, po treated for 3 days; type: functional; summary of the method: as §2
Leishmania donovani [10] = test: Antileishmanial activity against Leishmania donovani HU3 infected in mouse; type: functional; summary of the method: as §4
Plasmodium berghei [11] = test: Antimalarial activity Plasmodium berghei KBG-173 infected in Swiss(CD-1) mouse assessed as survival at 2 mg/kg, po treated 1 day postinfection measured on day 30; type: functional, organism-based; parameters: dose 2 mg/kg; summary of the method: as §3
Pneumocystis carinii [12] = test: Antimicrobial activity against Pneumocystis carinii infected BALB/c mouse at 5 mg/kg/day, po after 21 days administered 4 weeks postinfection by Giemsa staining method; type: functional, organism-based; summary of the method: as §1
Leishmania donovani [13] = test: Antileishmanial activity against Leishmania donovani HU3 infected in mouse assessed as inhibition of parasites in liver at 5 mg/kg/day, po treated for 5 days administered 7 days postinfection measured after 14 days post-infection; type: functional; summary of the method: as §4
Plasmodium berghei [14] = test: Antimalarial activity against Plasmodium berghei KBG-173 infected in Swiss(CD-1) mouse assessed as mean survival time at 0.25 mg/kg/day, po treated for 3 days; type: functional; summary of the method: as §2
Pneumocystis carinii [15] = test: Antimicrobial activity against Pneumocystis carinii infected BALB/c mouse at 1 mg/kg/day, po after 21 days administered 4 weeks postinfection by Giemsa staining method; type: functional, organism-based; summary of the method: as §1
Plasmodium berghei [16] = test: Antimalarial activity Plasmodium berghei KBG-173 infected in Swiss(CD-1) mouse assessed as survival at 2 mg/kg, po treated at day of infection measured on day 30; type: functional, organism-based; parameters: dose 2 mg/kg; summary of the method: as §3
Pneumocystis carinii [17] = test: Antimicrobial activity against Pneumocystis carinii infected BALB/c mouse at 0.5 mg/kg/day, po after 21 days administered 4 weeks postinfection by methenamine silver nitrate staining method; type: functional, organism-based; summary of the method: as §1
Leishmania donovani [18] = test: Antileishmanial activity against Leishmania donovani HU3 infected in mouse assessed as inhibition of parasites in liver at 0.4 mg/kg/day, po treated for 5 days administered 7 days postinfection measured after 14 days post-infection; type: functional; summary of the method: as §4
Plasmodium berghei [19] = test: Antimalarial activity Plasmodium berghei KBG-173 infected in Swiss(CD-1) mouse assessed as survival at 2 mg/kg, po treated 2 day postinfection measured on day 30; type: functional, organism-based; parameters: dose 2 mg/kg; summary of the method: as §3
Pneumocystis carinii [20] = test: Antimicrobial activity against Pneumocystis carinii infected BALB/c mouse at 0.25 mg/kg/day, po after 21 days administered 4 weeks postinfection by methenamine silver nitrate staining method; type: functional, organism-based; summary of the method: as §1
Pneumocystis carinii [21] = test: Antimicrobial activity against Pneumocystis carinii infected BALB/c mouse at 1 mg/kg/day, po after 21 days administered 4 weeks postinfection by methenamine silver nitrate staining method; type: functional, organism-based; summary of the method: as §1
Canis familiaris = test: Toxicity in Beagle dog assessed as increase in methemoglobin level at 0.64 mg/kg/day, po; type: organism-based, Canis lupus familiaris; parameters: route oral; settings: in vivo
Summary of the method: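 Beagle dogs, one male and one female per enantiomer, given 0.64 mg/kg/day (0.5 mg/kg base) orally for 4 days. After a 5-week washout the same dogs received 1.91 mg/kg/day for 4 days. Methemoglobin sampled from days −6 to 36. Each dog's values are mean of duplicate determinations.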

Pneumocystis carinii [22] = test: Antimicrobial activity against Pneumocystis carinii infected BALB/c mouse at 0.5 mg/kg/day, po after 21 days administered 4 weeks postinfection by Giemsa staining method; type: functional, organism-based; summary of the method: as §1
Plasmodium berghei [23] = test: Antimalarial activity against Plasmodium berghei KBG-173 infected in Swiss(CD-1) mouse assessed as reduction in parasitemia at 4 mg/kg/day, po treated for 3 days measured on day 6; type: functional; parameters: scale not given: the % may be the effect or the level left; summary of the method: as §2
Plasmodium berghei [24] = test: Antimalarial activity Plasmodium berghei KBG-173 infected in Swiss(CD-1) mouse assessed as survival at 2 mg/kg, po pretreated 1 day before infection measured on day 30; type: functional, organism-based; parameters: dose 2 mg/kg; summary of the method: as §3
Plasmodium berghei [25] = test: Antimalarial activity against Plasmodium berghei KBG-173 infected in Swiss(CD-1) mouse assessed as parasitemia at 1 mg/kg/day, po treated for 3 days measured on day 6
Plasmodium berghei [26] = test: Antimalarial activity Plasmodium berghei KBG-173 infected in Swiss(CD-1) mouse assessed as mean survival time at 2 mg/kg, po pretreated 3 days before infection; type: functional; summary of the method: as §3

COc1cc(N[C@H](C)CCCN)c2nccc(C)c2c1Oc1ccc(Cl)c(Cl)c1.O=C(O)CCC(=O)O
Activity (Pneumocystis carinii [1]): Active
Activity (Plasmodium berghei [2]): inactive
MST (Plasmodium berghei [3]): 8.4 days
inhibition in vivo at 100 mg/kg/day (Leishmania donovani [4]): 99.8%
Activity (Plasmodium berghei [5]): 0.2%
Activity (Pneumocystis carinii [6]): Active
Activity (Pneumocystis carinii [7]): Active
inhibition in vivo at 10 mg/kg/day (Leishmania donovani [8]): 99.3%
MST (Plasmodium berghei [9]): 20.5 days
ED90 (Leishmania donovani [10]): 3.61 mg/kg
ED50 (Leishmania donovani [10]; Leishmania donovani, HU3): 1.28 mg/kg
Activity (Plasmodium berghei [11]): inactive
Activity (Pneumocystis carinii [12]): Active
inhibition in vivo at 5 mg/kg/day (Leishmania donovani [13]): 98%
MST (Plasmodium berghei [14]): 11.6 days
Activity (Pneumocystis carinii [15]): Active
Activity (Plasmodium berghei [16]): inactive
Activity (Pneumocystis carinii [17]): Active
inhibition in vivo at 0.4 mg/kg/day (Leishmania donovani [18]): 61.5%
Activity (Plasmodium berghei [19]): inactive
Activity (Pneumocystis carinii [20]): Active
Activity (Pneumocystis carinii [21]): Active
Activity (Canis familiaris): Toxic
Activity (Pneumocystis carinii [22]): Active
Activity (Plasmodium berghei [23]): 0%
Activity (Plasmodium berghei [24]): inactive
Activity (Plasmodium berghei [25]): 0%
MST (Plasmodium berghei [26]): 4.6 days
